Data as given in PMC4470291 (Biochemistry, 2009).
Square brackets hold non-standard residues; d marks the D form. Peptide text beside a SMILES is read from it. * marks the point of attachment. AMC = Cc1cc(=O)oc2cc(N*)ccc12; Pip = O=C(O)[C@@H]1CCCCN1; Cbz = O=C(OCc1ccccc1)*; AEEA = NCCOCCOCC(=O)O

Tests used:
DPPIV [1] = biological target: T1, DPPIV (Homo sapiens, UniProt P27487); test: Kinetics of fluorogenic substrate cleavage by DPPIV; format: biochemical
APCE [2] = biological target: T2, APCE (Homo sapiens, UniProt Q12884); test: Kinetics of fluorogenic substrate cleavage by APCE; format: biochemical; settings: for kcat, APCE / Km: pH 7.5, 22 °C, 20 min; for Km: read-out: Km, APCE
T2 sequence (Q12884 24-760 limits assumed): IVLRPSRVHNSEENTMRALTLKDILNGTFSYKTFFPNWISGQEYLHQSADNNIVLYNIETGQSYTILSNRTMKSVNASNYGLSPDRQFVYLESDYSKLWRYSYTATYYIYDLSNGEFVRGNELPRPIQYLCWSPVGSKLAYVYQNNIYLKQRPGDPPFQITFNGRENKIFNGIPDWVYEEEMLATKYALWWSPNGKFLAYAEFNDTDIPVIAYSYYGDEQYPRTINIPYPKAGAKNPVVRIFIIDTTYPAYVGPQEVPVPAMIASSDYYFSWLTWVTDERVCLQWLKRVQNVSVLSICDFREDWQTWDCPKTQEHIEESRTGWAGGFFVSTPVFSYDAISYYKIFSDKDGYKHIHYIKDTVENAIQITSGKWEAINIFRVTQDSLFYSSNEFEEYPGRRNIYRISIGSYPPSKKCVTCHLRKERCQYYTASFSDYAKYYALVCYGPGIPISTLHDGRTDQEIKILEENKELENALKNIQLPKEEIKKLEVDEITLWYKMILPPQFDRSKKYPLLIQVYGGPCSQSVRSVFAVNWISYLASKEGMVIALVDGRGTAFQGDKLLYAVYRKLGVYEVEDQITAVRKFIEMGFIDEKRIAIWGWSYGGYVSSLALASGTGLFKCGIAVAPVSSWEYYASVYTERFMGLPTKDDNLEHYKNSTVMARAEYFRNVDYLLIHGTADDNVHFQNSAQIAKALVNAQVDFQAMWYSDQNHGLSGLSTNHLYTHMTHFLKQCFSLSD

APCE [3] = biological target: T2, APCE; test: Cleavage of inhibitor by APCE during incubation; format: biochemical; settings: for hydrolysis of inhibitor by APCE: lengthy incubations with APCE
APCE [4] = biological target: T2, APCE; test: APCE inhibition, fluorogenic substrate Z-Gly-Pro-AMC; format: biochemical; settings: for inhibitory effect on APCE: result in words
Summary of the method: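 Human-plasma-purified APCE in 25 mM sodium phosphate, pH 7.5, with 1.0 mM EDTA and 4% methanol; 20 min at 22 °C. Z-Gly-Pro-AMC at five concentrations (10–500 μM range) crossed with four inhibitor concentrations around the expected Ki. Released AMC followed over time (ex 360/em 460 nm) against an AMC standard curve. Competitive mode set by Lineweaver–Burk; Ki from competitive-equation fit, best fit ± standard error.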

recombinant FAP = settings: cited from earlier work
DPPIV [5] = biological target: T1, DPPIV; settings: read-out: Ki for DPPIV; cited from earlier work
FAP = settings: read-out: Ki for FAP; cited from earlier work
[6] = tested on: CSCC[C@H](N)C(=O)N[C@@H](CCC(=O)O)C(=O)N1CCC[C@H]1C(=O)N[C@@H](CC(C)C)C(=O)NCC(=O)N[C@@H](CCCNC(=N)N)C(=O)N[C@@H](CCC(N)=O)C(=O)N[C@@H](CC(C)C)C(=O)N[C@H](C(=O)N[C@@H](CO)C(=O)NCC(=O)N1CCC[C@H]1C(=O)Nc1ccc2c(C)cc(=O)oc2c1)[C@@H](C)O; test: Kinetics of fluorogenic substrate cleavage by APCE; format: biochemical, human; settings: other: pH 7.5, 22 °C, 20 min
[7] = tested on: CSCC[C@H](N)C(=O)N[C@@H](CCC(=O)O)C(=O)N1CCC[C@H]1C(=O)N[C@@H](CC(C)C)C(=O)NCC(=O)N[C@@H](Cc1c[nH]c2ccccc12)C(=O)N[C@@H](CCC(N)=O)C(=O)N[C@@H](CC(C)C)C(=O)N[C@H](C(=O)N[C@@H](CO)C(=O)NCC(=O)N1CCC[C@H]1C(=O)Nc1ccc2c(C)cc(=O)oc2c1)[C@@H](C)O; test: Kinetics of fluorogenic substrate cleavage by APCE; format: biochemical, human; settings: other: pH 7.5, 22 °C, 20 min

T1 sequence (P27487 whole entry, species assumed): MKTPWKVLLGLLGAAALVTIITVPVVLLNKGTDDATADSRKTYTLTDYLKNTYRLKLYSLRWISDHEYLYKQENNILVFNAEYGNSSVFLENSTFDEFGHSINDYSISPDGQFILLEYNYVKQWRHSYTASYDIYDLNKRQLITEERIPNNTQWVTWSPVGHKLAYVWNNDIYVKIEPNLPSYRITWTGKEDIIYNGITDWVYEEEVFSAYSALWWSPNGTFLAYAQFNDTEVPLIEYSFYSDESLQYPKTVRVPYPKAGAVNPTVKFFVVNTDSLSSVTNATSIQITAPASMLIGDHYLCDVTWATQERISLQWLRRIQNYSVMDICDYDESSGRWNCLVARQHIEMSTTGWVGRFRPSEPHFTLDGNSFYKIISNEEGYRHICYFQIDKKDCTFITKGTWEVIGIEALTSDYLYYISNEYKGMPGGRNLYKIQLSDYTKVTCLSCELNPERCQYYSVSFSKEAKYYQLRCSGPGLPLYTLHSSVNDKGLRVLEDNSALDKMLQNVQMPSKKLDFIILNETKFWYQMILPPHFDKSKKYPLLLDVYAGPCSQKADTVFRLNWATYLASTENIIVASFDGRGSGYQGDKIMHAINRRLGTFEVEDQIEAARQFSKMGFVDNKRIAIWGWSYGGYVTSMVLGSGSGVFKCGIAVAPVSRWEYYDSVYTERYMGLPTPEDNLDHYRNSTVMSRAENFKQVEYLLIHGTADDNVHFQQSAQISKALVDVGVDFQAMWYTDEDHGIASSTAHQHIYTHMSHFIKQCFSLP

Cc1cc(=O)oc2cc(NC(=O)[C@@H]3CCCN3C(=O)CN)ccc12 [GP-AMC, Gly-Pro-7-amido-4-methylcoumarin] (H-Gly-Pro-{AMC})
kcat/Km of DPPIV higher than that of APCE (DPPIV [1]): ~30 fold
kcat, DPPIV (DPPIV [1]; pH 7.5, 22 °C, 20 min): 1.985 ± 0.102 s⁻¹
Km (DPPIV [1]; read-out: Km, DPPIV, pH 7.5, 22 °C, 20 min): 63 ± 6 µM
kcat, APCE (APCE [2]): 0.485 ± 0.0183 s⁻¹
Km (APCE [2]): 455 ± 42 µM
kcat/Km of APCE lower than the other three substrates (APCE [2]; vs MEPLGRQLTSGP-AMC, MEPLGWQLTSGP-AMC, Z-GP-AMC): 6–51 fold

CC(C)C[C@H](NC(=O)[C@H](CCC(N)=O)NC(=O)[C@H](CCCNC(=N)N)NC(=O)[C@@H](N)Cc1ccccc1)C(=O)N[C@H](C(=O)N[C@@H](CO)C(=O)NCC(=O)N1CCCC[C@H]1C(=O)N[C@@H](CC(N)=O)C(=O)N[C@@H](CCC(N)=O)C(=O)N[C@@H](CCC(=O)O)C(=O)N[C@@H](CCC(N)=O)C(=O)N[C@H](C(=O)O)C(C)C)[C@@H](C)O [Inhibitor 1, FRQLTSG-pipecolinyl-NQEQV] (H-FRQLTSG[Pip]NQEQV-OH; N-terminus assumed)
hydrolysis of inhibitor by APCE (APCE [3]): slowly hydrolyzed

CC(C)[C@H](NC(=O)[C@H](CCC(N)=O)NC(=O)[C@H](CCC(=O)O)NC(=O)[C@H](CCC(N)=O)NC(=O)[C@H](CC(N)=O)NC(=O)[C@@H]1CCCCN1C(=O)CNC(=O)COCCOCCNC(=O)[C@H](CCCNC(=N)N)NC(=O)[C@@H](N)Cc1ccccc1)C(=O)O [Inhibitor 2, FR-peg-G-pipecolinyl-NQEQV] (H-FR[AEEA]G[Pip]NQEQV-OH; N-terminus assumed)
fraction of inhibitor cleaved by APCE (APCE [3]; 1 h incubation, LC/MS): ~6%
hydrolysis of inhibitor by APCE (APCE [3]): slowly hydrolyzed

CC(C)[C@H](NC(=O)[C@H](CCC(N)=O)NC(=O)[C@H](CCC(=O)O)NC(=O)[C@H](CCC(N)=O)NC(=O)[C@H](CC(N)=O)NC(=O)[C@@H]1CCCCN1C(=O)CNC(=O)COCCOCCNC(=O)CNC(=O)[C@@H](N)Cc1ccccc1)C(=O)O [Inhibitor 3, FG-peg-G-pipecolinyl-NQEQV] (H-FG[AEEA]G[Pip]NQEQV-OH; N-terminus assumed)
change of Ki relative to inhibitor 2 (P7 Arg replaced with Gly) (APCE [4]; printed as Ki reduced): ~4 fold

N=C(N)NCCC[C@H](NC(=O)[C@@H](N)Cc1ccccc1)C(=O)NCCOCCOCC(=O)NCC(=O)N1CCCC[C@H]1C(N)=O [Inhibitor 11, FR-peg-G-pipecolinamide] (H-FR[AEEA]G[Pip]-NH2; N-terminus assumed)
inhibitory effect on APCE (APCE [4]): lacked inhibitory properties

Cc1cc(=O)oc2cc(NC(=O)[C@@H]3CCCN3C(=O)CNC(=O)OCc3ccccc3)ccc12 [Z-GP-AMC, benzyloxycarbonyl- (Z-) Gly-Pro-AMC] (Cbz-Gly-Pro-{AMC})
increase in catalytic efficiency of recombinant FAP as opposed to Gly-Pro-AMC (recombinant FAP): ~18 fold
kcat, APCE (APCE [2]): 0.607 ± 0.02 s⁻¹
Km (APCE [2]): 90 ± 9 µM

CC(=O)NCC(=O)N1CCCC1C#N (stereo not drawn) [acetyl-Gly-Pro-nitrile]
Ki (DPPIV [5]): 61 µM
Ki (FAP): 6.8 µM

APCE (Homo sapiens)
Km [6]: 21 ± 2 µM
kcat [6]: 1.17 ± 0.0383 s⁻¹
kcat/Km [6]: 55000 M⁻¹ s⁻¹
Km [7]: 70 ± 6 µM
kcat [7]: 0.922 ± 0.025 s⁻¹
kcat/Km [7]: 13200 M⁻¹ s⁻¹

FR-peg-G-pipecolinic acid
inhibitory effect on APCE (APCE [4]): neither of which appeared to have any inhibitory effect

NQEQV
inhibitory effect on APCE (APCE [4]): neither of which appeared to have any inhibitory effect
